Consider 15 molecules from ChEMBL document CHEMBL1649415, “Synthesis, physicochemical characterization, and biological activities of new carnosine derivatives stable in human serum as potential neuroprotective agents” (J Med Chem, 2011).

Active and inactive are the calls of the source. The calls are words filed in the database; no cut-off is given here.

The nature of series [1]: Lipophilicity, log D of the compound by shake-flask technique. Conditions: octanol/water. The series is classed as physicochemical. In a few lines:
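Shake-flask at pH 7.4, in phosphate buffer with ionic strength 0.15 M KCl and mutually presaturated n-octanol (4 h). Compound about 0.1 mM in the aqueous phase, shaken about 20 min, then centrifuged. Aqueous concentration measured by UV at 230 nm; at least seven log D determinations per compound.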

The next series relates to Serum. Description: Stability of the compound in human serum after 3 hrs. The class given is ADME, cell-free. In a few lines:
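Compound added from a 10 mM aqueous stock to human serum preheated to 37 °C, giving 0.5 mM final, and incubated at 37 ± 0.5 °C. At intervals, aliquots were deproteinized with an equal volume of acetonitrile/0.1% TFA, centrifuged and filtered. Analysis by RP-HPLC on C18 with methanol/20 mM sodium acetate pH 4.5-5 mM SDS (80/20 to 60/40).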

The nature of series [2]: Antioxidant activity against CuSO4-induced LDL oxidation assessed as delta-lag time at 100 uM by antioxidation assay. The series is classed as functional. In short, it runs like this:
(§1)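 Human plasma LDL (EDTA-treated donor plasma, density 1.019-1.063 g/mL fraction by ultracentrifugation, desalted) diluted in 10 mM phosphate buffer pH 7.4 to 50 µg protein/mL. Compound added at 100 µM final, oxidation started with CuSO4 2.5 µM final at 37 °C. Conjugated dienes followed at 234 nm over 6 h. Lag-time change versus control and propagation rate (ε234 = 29500 M-1 cm-1) derived; mean ± SEM.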

A short description of series [3]: Antioxidant activity against CuSO4-induced LDL oxidation measured per mg og LDL product assessed as propagation rate of the oxidation at 100 uM by antioxidation assay. The series is classed as functional. In short, it runs like this:
as §1

Series [4] in a line: Antioxidant activity assessed as 4-hydroxy-trans-2,3-nonenal scavenging activity at 1 mM after 1 hr by HPLC relative to control. The class given is functional. In short, it runs like this: (§2)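 HNE (50 µM final) incubated with compound (1 mM final) in 1 mM phosphate buffer pH 7.4 at 37 °C for up to 24 h. Samples were injected directly onto reverse-phase C18 HPLC to measure remaining HNE. Scavenging % = 100 − (HNE left with scavenger / HNE left in control × 100); mean ± SEM.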

Series [5] can be described thus: Antioxidant activity assessed as 4-hydroxy-trans-2,3-nonenal scavenging activity at 1 mM after 6 hrs by HPLC relative to control. The class given is functional. In a few lines: as §2
Series [6] in a line: Antioxidant activity assessed as 4-hydroxy-trans-2,3-nonenal scavenging activity at 1 mM after 24 hrs by HPLC relative to control. The class given is functional. In a few lines:
as §2

Series [7] in a line: Toxicity in mouse primary hippocampal neuron assessed as adverse effect at 100 uM after 24 hrs. The class given is tissue-based, Hippocampus.
Series [8] deals with Neuron. Kind of series: Cytoprotective effect in mouse primary hippocampal neuron assessed as reduction in 4-hydroxy-trans-2,3-nonenal-induced damage at 100 uM after 24 hrs. More on the design: scale not given: the % may be the effect or the level left. The series is classed as functional, Hippocampus. In short, it runs like this:
(§3)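 They were grown 6 days in B-27 neurobasal medium at 37 °C, 5% CO2. Compound (100 µM in medium) was given alone or as pretreatment before HNE 10 µM, for 24 h. Death was scored by trypan blue exclusion against pre-incubation counts; mean ± SEM, n = 4-7, paired t test.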

Series [9] concerns Neuron. Kind of series: Cytoprotective effect in mouse primary hippocampal neuron assessed as reduction in 4-hydroxy-trans-2,3-nonenal-induced neuronal disruption at 100 uM after 24 hrs. The series is classed as functional, tissue-based. The conditions noted are these: Hippocampus. In short, it runs like this: as §3
Series [10] can be described thus: Drug level in Wistar rat brain measured per gram of tissue at 20 mg/kg, iv after 3 hrs. The series is classed as ADME, organism-based. More on the design: dose 20 mg/kg, route intravenous. Conditions: read-out: Drug uptake. In short, it runs like this:
(§4)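 Male Wistar rats, 200-250 g, given 20 mg/kg i.v. in 0.9% saline; 3 rats per time point, killed at 1.5 or 3 h. Heparinized blood and brain homogenized in equal volume of cold water were deproteinized with acetonitrile/0.1% TFA, centrifuged and filtered. RP-HPLC on C18 with methanol/20 mM sodium acetate pH 4.5-5 mM SDS (70/30), detection 210 and 223 nm; spiked untreated-rat samples used as standards.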

Series [11] is described as follows: Drug level in Wistar rat brain measured per gram of tissue at 20 mg/kg, iv after 1.5 hrs. The class given is ADME, organism-based. More on the design: dose 20 mg/kg, route intravenous. The conditions noted are these: read-out: Drug uptake. In short, it runs like this: as §4
Series [12] is described as follows: Drug level in Wistar rat blood at 20 mg/kg, iv after 1.5 hrs. The class given is ADME, organism-based. More on the design: dose 20 mg/kg, route intravenous. Conditions: whole blood, read-out: Drug uptake. In a few lines: as §4

On to `CCOC[C@H](Cc1c[nH]cn1)NC(=O)CCN.O=C(O)C(F)(F)F`, for which the logD (as a rule, lipophilicity at a set pH, counting ionised and neutral species) in series [1] was -2.17. Also, the Stability result in the series on Serum is given as “Stable”. Further, the TIME in series [2] is -0.0667 h. Further, the Activity in series [3] amounted to 12.2 nmol/min; in series [4], 17.9%; in [5], 60.7%; in series [6], 86.2%.
In [1], `CCCCOc1ccc(CNC(=O)[C@H](Cc2c[nH]cn2)NC(=O)CCN)cc1.O=C(O)C(F)(F)F` displayed a logD of -0.13. In addition, the Stability entry with Serum is “Stable”. Further, the TIME in series [2] is 0.817 h. Besides, the Activity turned out to be 10 nmol/min in series [3], 8.8% in [4], 32.6% in [5] and 80.7% in series [6].
For the molecule `CNC(=O)[C@H](Cc1c[nH]cn1)NC(=O)CCN.O=C(O)C(F)(F)F`, the Stability result in the series with Serum is “Stable”. Besides, in series [2], the TIME was determined as 1.25 h. Also, the Activity in series [3] came out at 6.8 nmol/min; in series [4], 8%; in [5] it was 35.2%; in [6], 75.4%.
Consider `NCCC(=O)N[C@@H](Cc1cnc[nH]1)C(=O)O` [CARNOSINE], for which the Stability result in the series on Serum is on record as “Stable”. Moreover, the Activity entry in series [7] is “Non-toxic”.
With `CCNC(=O)[C@H](Cc1c[nH]cn1)NC(=O)CCN.O=C(O)C(F)(F)F`, the Stability result in the series on Serum was “Stable”. Further, the TIME in series [2] is 1.13 h. Moreover, the Activity in series [3] turned out to be 7 nmol/min; in series [4] it was 8.4%; in series [5], 32.9%; in series [6] it was 70.9%.
Take `NCCC(=O)N[C@@H](Cc1c[nH]cn1)C(=O)O` [CARNOSINE]: the TIME in series [2] amounted to 1.12 h. Moreover, the Activity came to 5.8 nmol/min in series [3]; 20.4% in series [4]; 59.6% in series [5]; 88.8% in series [6]; 6% in the series on Neuron [8].
On to `NCCC(=O)N[C@@H](Cc1c[nH]cn1)C(=O)NCc1ccccc1.O=C(O)C(F)(F)F`, for which, in series [1], the logD is -1.76. The Stability result with Serum was “Stable”. In addition, the TIME in series [2] is 1.42 h. Besides, the Activity in series [3] was 5.2 nmol/min; in [4], 7.2%; in [5], 29.3%; in [6], 72.8%.
In series [1], `CCCCCCNC(=O)[C@H](Cc1c[nH]cn1)NC(=O)CCN.O=C(O)C(F)(F)F` yielded a logD of -0.88. Also, in the series with Serum, the Stability result was “Stable”. The TIME in series [2] is 1.32 h. Further, the Activity is 6.7 nmol/min in series [3], 12% in [4], 35.4% in [5] and 75.9% in series [6].
Turning to `CCCCCCCCCCNC(=O)[C@H](Cc1c[nH]cn1)NC(=O)CCN.O=C(O)C(F)(F)F`, in series [1], the logD came to 0.85. For the same molecule, in the series with Serum, the Stability entry is reported as “Stable”. Also, in series [2], the TIME was determined as 0.15 h. For the same molecule, in [3], the Activity turned out to be 21 nmol/min.
In series [1], `CCCCCCCCNC(=O)[C@H](Cc1c[nH]cn1)NC(=O)CCN.O=C(O)C(F)(F)F` showed a logD of -0.23. In addition, in the series with Serum, the Stability entry is listed as “Stable”. Besides, the TIME in [2] turned out to be 0.717 h. In addition, the Activity in series [3] is 11.8 nmol/min; in [4] it was 12.8%; in series [5] it was 49.7%; in [6] it was 86.7%.
Take `CCCNC(=O)[C@H](Cc1c[nH]cn1)NC(=O)CCN.O=C(O)C(F)(F)F`: in series [1], the logD was -2.72. For the same molecule, the Stability entry in the series with Serum is “Stable”. In series [2], the TIME was 1.13 h. Besides, the Activity in series [3] was 7.7 nmol/min; in series [4] it was 12.5%; in [5], 42.7%; in series [6], 81%; in series [7], “Non-toxic”; with Neuron [8] it was 40%. Further, the outcome with Neuron [9] was Active. Moreover, the concentration at 3 h in series [10] came out at 1100 ng/g. The values for the concentration at 1.5 h in [11] and in series [12] were 600 ng/g and 260 ng/mL, respectively.
On to `CCCCCCCCCCCCNC(=O)[C@H](Cc1c[nH]cn1)NC(=O)CCN.O=C(O)C(F)(F)F`, for which the logD in series [1] was determined as 0.93. The Stability entry in the series with Serum is recorded as “Stable”. In addition, the TIME in [2] was -0.05 h. The Activity in series [3] came to 14.5 nmol/min.
On to `NCCC(=O)N[C@@H](Cc1c[nH]cn1)C(=O)NCC1CCCCC1.O=C(O)C(F)(F)F`, for which, in [1], the logD was -0.94. The Stability entry in the series with Serum is recorded as “Stable”. In addition, the TIME in [2] came out at 1.42 h. Besides, the Activity in [3] was 5.6 nmol/min; in series [4] it was 12.8%; in series [5] it was 28.2%; in series [6] it was 62.5%.
The molecule `CCCCNC(=O)[C@H](Cc1c[nH]cn1)NC(=O)CCN.O=C(O)C(F)(F)F` came in with a logD in series [1] of -2.01. The Stability entry in the series on Serum is “Stable”. Also, the TIME in [2] was determined as 1.37 h. Further, the Activity was 5.7 nmol/min in [3], 12.5% in series [4], 36.2% in [5] and 75.2% in series [6].
Consider `NCCC(=O)N[C@@H](Cc1c[nH]cn1)C(N)=O.O=C(O)C(F)(F)F`, for which the Stability result with Serum was “Stable”. In addition, the TIME in series [2] came to 1.07 h. Moreover, the Activity in [3] turned out to be 7.7 nmol/min; in series [4] it was 10.2%; in [5] it was 31.6%; in [6], 77.7%.
